Data published in PMC9465827 (ACS Medicinal Chemistry Letters, 2022).
Values after ≈ are worked out from the molar mass of the structure shown.

Tests used:
[1] = system: Madin-Darby canine kidney (MDCK) cells with canine MDR1 knocked out; assay: MDCK permeability assay; format: in vitro ADME; conditions: apical to basolateral direction
How it was run: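 MDCK cells with endogenous canine MDR1 knocked out. Transport of the test compound was measured in the apical-to-basolateral direction. Permeability was reported in 10^-6 cm/s. Data were accepted only when compound recovery was 70%-130%.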

[2] = Kinetic solubility; format: physicochemical; conditions: PBS buffer, pH 7.4, aqueous buffer, kinetic from dmso stock

Row | SMILES | permeability (passive diffusion rate), level in words [1] | solubility kinetic at 24 h [2] [µM]
1 | CN(Cc1cccnc1)C(=O)c1ccc(C2CCCCC2)cc1 [2c'] | highly permeable | 
2 | CN(Cc1cccnc1)C(=O)c1ccc([C@H]2[C@@H](F)[C@@H](F)C[C@@H](F)[C@H]2F)cc1 [J-2c'] | highly permeable | 
3 | O=C(Cn1ccnc1)Nc1ccc(C2CCCCC2)cc1 [1c] | high | 
4 | CC(=O)N1CC(C(=O)Nc2ccc(C3CCCCC3)cc2)C1 [1i] | high | 
5 | O=C(Nc1ccc([C@H]2[C@@H](F)[C@@H](F)C[C@@H](F)[C@H]2F)cc1)c1cn[nH]c1 [J-1b] |  | 136 (≈ 46.4 µg/mL)
